From paper PMC8481180 (Clinical Drug Investigation, 2021)
Entries after “also recorded” stand apart in the source; their conditions may differ. Like-named read-outs stand apart in the source and are kept apart here.

What was measured:
[1] = SMAD study, fasting and fed healthy volunteers; cited from earlier work
[2] = Clinical safety and tolerability in healthy Japanese subjects; format: in vivo, human
Summary of the method: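 Randomised, placebo-controlled: four cohorts of 8 (6 active, 2 placebo) received an oral amorphous suspension once on Day 1, then once daily on Days 3–10, fasted. Assessments were adverse events, vital signs, ECG, telemetry and routine clinical laboratory tests. They were taken before and at scheduled times after dosing and at follow-up 7–10 days after the final dose.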

[3] = system: LTE4 in urine; test: Creatine-normalized urine LTE4 quantification; format: in vivo, human
Summary of the method: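 Urinary LTE₄ was normalised to creatinine. On Days 1 and 10, samples were a pre-dose spot, pooled 0–3, 3–6, 6–9 and 9–12 h collections, and spots at 24 and 36 h. Only pre-dose spots were taken on Days 3–9. Inhibition was related to plasma exposure after oral doses of 60–600 mg.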

[4] = format: in vivo, human; settings: for Tmax: median (range)
Summary of the method: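 Oral suspension given fasted (10 h overnight), 6 subjects per dose. Blood (2 mL, K₂-EDTA) was taken pre-dose and 0.5–48 h after the first and Day-10 doses. Day-10 urine was collected pre-dose and over 0–3, 3–6, 6–12 and 12–24 h. Analysis used validated methods and non-compartmental methods with actual sampling times. AUC was by log-linear trapezoidal rule.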

[5] = cited from earlier work
[6] = Comparison of pharmacokinetics, Japanese versus non-Japanese subjects; format: in vivo, human; settings: Day 10
Summary of the method: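 Day-10 Japanese multiple-dose pharmacokinetic parameters were compared with a prior Phase I non-Japanese study (MAD part). Parameters were log-transformed to give geometric mean ratios with 90% confidence intervals. Cmax and AUCτ were also normalised to 70 kg body weight. Six subjects per cohort.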

[7] = Pharmacokinetics in healthy non-Japanese subjects; format: in vivo, human; settings: for AUCτ, non-Japanese geometric mean, body weight normalized to 70 kg: Day 10
[8] = Japanese, 60 mg OD, Day 1, geometric mean (CV%)
[9] = Japanese, 60 mg OD, Day 10, geometric mean (CV%)
[10] = Japanese, 180 mg OD, Day 1, geometric mean (CV%)
[11] = Japanese, 180 mg OD, Day 10, geometric mean (CV%)
[12] = Japanese, 360 mg OD, Day 1, geometric mean (CV%)
[13] = Japanese, 360 mg OD, Day 10, geometric mean (CV%)
[14] = Japanese, 600 mg OD, Day 1, geometric mean (CV%)
[15] = Japanese, 600 mg OD, Day 10, geometric mean (CV%)

For Cc1cc(-c2ccc(C(=O)[C@@H]3CCCC[C@H]3C(=O)Nc3cnn4c3C(=O)NCC4)cc2)n[nH]1 [AZD5718], the tolerability [1] is listed as “well tolerated”, the serious adverse events ([2]; Japanese, 60, 180, 360, 600 mg) is listed as “No serious AEs” and the “vital signs, ECG, telemetry, laboratory results” value ([2]; Japanese, all doses) is listed as “no clinically significant trends”. For the same compound, the tolerability ([2]; Japanese, single and multiple oral doses 60, 180, 360, 600 mg) was “No clinically relevant safety and tolerability findings; also recorded: safe, well tolerated”, the “time at which level of full LTE4 inhibition achieved” value ([3]; Japanese, after the first dose, all doses) was 8 h and the “sustained reduction in LTE4 in urine” value ([3]; Japanese, all doses) was “above 80%”. For the same compound, the “inhibition of LTE4 in urine after the first dose” value ([3]; Japanese, all doses (60–600 mg)) was > 80%, the “time of maximum reduction in LTE4 in urine post-dose” value ([3]; after first dose, both Japanese and non-Japanese subjects) was ≤ 12 h and the “urinary LTE4 inhibition versus AZD5718 exposure” value ([3]; single and multiple doses, at plasma concentrations in the lower nM range) was > 80%. The “AUCτ, Japanese geometric mean, body weight normalized to 70 kg” value ([4]; 60 mg, Day 10) was 1056.0 nmol·h/L, the “AUCτ, Japanese geometric mean, body weight normalized to 70 kg” value ([4]; 180 mg, Day 10) was 5896.7 nmol·h/L and the “AUCτ, Japanese geometric mean, body weight normalized to 70 kg” value ([4]; 360 mg, Day 10) was 14,981.4 nmol∙h/L. The “AUCτ, Japanese geometric mean, body weight normalized to 70 kg” value ([4]; 600 mg, Day 10) was 25,893.0 nmol∙h/L, the Cmax ([4]; Japanese, 60 mg OD oral suspension, Day 1, geometric mean (CV%), n = 6) was 140 nM and the AUCτ [4, 8] was 862.9 (35.8) nmol∙h/L. The CL/F [4, 8] was 142.1 (33.5) L/h, the t½ [4, 8] was 10.1 (44.0) h and the Tmax ([4]; Japanese, 60 mg OD, Day 1) was 1.0 (1.0, 3.0) h. The AUCτ [4, 9] was 1140.5 (25.5) nmol∙h/L, the CL/F [4, 9] was 117.8 (25.5) L/h and the CLR [4, 9] was 0.8 (22.5) L/h. For the same compound, the Cmax [4, 9] was 159 nM, the t½ [4, 9] was 12.8 (47.0) h and the Tmax ([4]; Japanese, 60 mg OD, Day 10) was 2.0 (1.0, 3.0) h. For the same compound, the AUCτ [4, 10] was 4739.4 (33.3) nmol∙h/L, the CL/F [4, 10] was 82.2 (35.8) L/h and the Cmax [4, 10] was 1280 nM. The t½ [4, 10] was 8.5 (47.9) h, the Tmax ([4]; Japanese, 180 mg OD, Day 1) was 1.0 (0.5, 2.0) h and the AUCτ [4, 11] was 6724.5 (32.0) nmol∙h/L. The CL/F [4, 11] was 60.0 (32.0) L/h, the CLR [4, 11] was 0.8 (38.4) L/h and the Cmax [4, 11] was 1570 nM. For the same compound, the t½ [4, 11] was 8.6 (23.6) h, the Tmax ([4]; Japanese, 180 mg OD, Day 10) was 1.5 (1.0, 2.0) h and the AUCτ [4, 12] was 8971.1 (47.6) nmol∙h/L. For the same compound, the CL/F [4, 12] was 84.3 (51.7) L/h, the Cmax [4, 12] was 2200 nM and the t½ [4, 12] was 15.0 (100.5) h. The Tmax ([4]; Japanese, 360 mg OD, Day 1) was 1.0 (1.0, 2.1) h, the AUCτ [4, 13] was 15,847.3 (47.8) nmol∙h/L and the CL/F [4, 13] was 50.9 (47.8) L/h. For the same compound, the CLR [4, 13] was 0.9 (21.0) L/h, the Cmax [4, 13] was 3460 nM and the t½ [4, 13] was 10.5 (29.1) h. For the same compound, the Tmax ([4]; Japanese, 360 mg OD, Day 10) was 2.0 (1.0, 3.0) h, the AUCτ [4, 14] was 17,592.6 (39.9) nmol∙h/L and the CL/F [4, 14] was 74.1 (40.0) L/h. The Cmax [4, 14] was 5180 nM, the t½ [4, 14] was 7.4 (25.5) h and the Tmax ([4]; Japanese, 600 mg OD, Day 1) was 1.0 (1.0, 2.0) h. For the same compound, the AUCτ [4, 15] was 27,349.3 (48.8) nmol∙h/L, the CL/F [4, 15] was 49.1 (48.8) L/h and the CLR [4, 15] was 0.8 (16.8) L/h. The Cmax [4, 15] was 6150 nM, the t½ [4, 15] was 8.5 (35.1) h and the Tmax ([4]; Japanese, 600 mg OD, Day 10) was 1.0 (1.0, 2.0) h. The “Tmax (median) across doses” value ([4]; Japanese, 60–600 mg oral, fasted) was 1 to 2 h, the “accumulation in AUCτ” value ([4]; Japanese, Day 10 versus Day 1, all doses) was 32–77% and the “time to steady-state plasma concentrations” value ([4]; Japanese, once-daily dosing) was 3 to 4 days. For the same compound, the Cmax ([4]; read-out: Cmax, Japanese geometric mean, body weight normalized to 70 kg, 60 mg, Day 10) was 147 nM, the Cmax ([4]; read-out: Cmax, Japanese geometric mean, body weight normalized to 70 kg, 180 mg, Day 10) was 1370 nM and the Cmax ([4]; read-out: Cmax, Japanese geometric mean, body weight normalized to 70 kg, 360 mg, Day 10) was 3270 nM. For the same compound, the Cmax ([4]; read-out: Cmax, Japanese geometric mean, body weight normalized to 70 kg, 600 mg, Day 10) was 5820 nM, the “time to steady-state levels” value ([5]; SMAD study, once-daily dosing) was 2 to 3 days and the terminal half-life ([5]; SMAD study) was 10 h. For the same compound, the “AUCτ, non-Japanese geometric mean” value ([5]; non-Japanese, 60 mg multiple dosing, Day 10) was 1386.3 nmol·h/L, the “AUCτ, non-Japanese geometric mean” value ([5]; non-Japanese, 180 mg multiple dosing, Day 10) was 5128.4 nmol·h/L and the “AUCτ, non-Japanese geometric mean” value ([5]; non-Japanese, 360 mg multiple dosing, Day 10) was 12,764.7 nmol∙h/L. The “AUCτ, non-Japanese geometric mean” value ([5]; non-Japanese, 600 mg multiple dosing, Day 10) was 23,175.0 nmol∙h/L, the Cmax ([5]; read-out: Cmax, non-Japanese geometric mean, non-Japanese, 60 mg multiple dosing, Day 10) was 220 nM and the “AUCτ GMR Japanese versus non-Japanese, % (90% CI)” value ([6]; 60 mg) was 82 (63–108) %. The “AUCτ GMR Japanese versus non-Japanese, % (90% CI), body weight normalized to 70 kg” value ([6]; 60 mg) was 72 (55–95) %, the “Cmax GMR Japanese versus non-Japanese, % (90% CI)” value ([6]; 60 mg) was 72 (54–97) % and the “Cmax GMR Japanese versus non-Japanese, % (90% CI), body weight normalized to 70 kg” value ([6]; 60 mg) was 63 (48–84) %. For the same compound, the “AUCτ GMR Japanese versus non-Japanese, % (90% CI)” value ([6]; 180 mg) was 131 (88–196) %, the “AUCτ GMR Japanese versus non-Japanese, % (90% CI), body weight normalized to 70 kg” value ([6]; 180 mg) was 101 (71–144) % and the “Cmax GMR Japanese versus non-Japanese, % (90% CI)” value ([6]; 180 mg) was 126 (82–195) %. The “Cmax GMR Japanese versus non-Japanese, % (90% CI), body weight normalized to 70 kg” value ([6]; 180 mg) was 97 (65–145) %, the “AUCτ GMR Japanese versus non-Japanese, % (90% CI)” value ([6]; 360 mg) was 124 (83–186) % and the “AUCτ GMR Japanese versus non-Japanese, % (90% CI), body weight normalized to 70 kg” value ([6]; 360 mg) was 102 (70–149) %. The “Cmax GMR Japanese versus non-Japanese, % (90% CI)” value ([6]; 360 mg) was 108 (72–162) %, the “Cmax GMR Japanese versus non-Japanese, % (90% CI), body weight normalized to 70 kg” value ([6]; 360 mg) was 89 (60–131) % and the “AUCτ GMR Japanese versus non-Japanese, % (90% CI)” value ([6]; 600 mg) was 118 (73–190) %. For the same compound, the “AUCτ GMR Japanese versus non-Japanese, % (90% CI), body weight normalized to 70 kg” value ([6]; 600 mg) was 104 (69–156) %, the “Cmax GMR Japanese versus non-Japanese, % (90% CI)” value ([6]; 600 mg) was 108 (66–178) % and the “Cmax GMR Japanese versus non-Japanese, % (90% CI), body weight normalized to 70 kg” value ([6]; 600 mg) was 95 (64–142) %. For the same compound, the “AUCτ, non-Japanese geometric mean, body weight normalized to 70 kg” value ([7]; 60 mg) was 1464.7 nmol·h/L, the “AUCτ, non-Japanese geometric mean, body weight normalized to 70 kg” value ([7]; 180 mg) was 5837.1 nmol·h/L and the “AUCτ, non-Japanese geometric mean, body weight normalized to 70 kg” value ([7]; 360 mg) was 14,647.6 nmol∙h/L. For the same compound, the “AUCτ, non-Japanese geometric mean, body weight normalized to 70 kg” value ([7]; 600 mg) was 24,956.5 nmol∙h/L, the Cmax ([7]; read-out: Cmax, non-Japanese geometric mean, body weight normalized to 70 kg, 60 mg, Day 10) was 232 nM and the Cmax ([7]; read-out: Cmax, non-Japanese geometric mean, body weight normalized to 70 kg, 180 mg, Day 10) was 1420 nM. For the same compound, the Cmax ([7]; read-out: Cmax, non-Japanese geometric mean, body weight normalized to 70 kg, 360 mg, Day 10) was 3680 nM and the Cmax ([7]; read-out: Cmax, non-Japanese geometric mean, body weight normalized to 70 kg, 600 mg, Day 10) was 6130 nM.
